According to ChEMBL document CHEMBL2057132, “Structure-activity relationship of 2,2-dimethyl-2H-chromene based arylsulfonamide analogs of 3,4-dimethoxy-N-[(2,2-dimethyl-2H-chromen-6-yl)methyl]-N-phenylbenzenesulfonamide, a novel small molecule hypoxia inducible factor-1 (HIF-1) pathway inhibitor and anti-cancer agent” (Bioorg Med Chem, 2012):
Active and inactive are the calls of the source. No cut-off for these calls is given here.

Assays:
[1] = biological target: T1, Hypoxia inducible factors; HIF-1-alpha, HIF-2-alpha (Homo sapiens, UniProt Q16665+Q99814); test: Inhibition of HIF1 transcriptional activity in human LN229 cells expressing VEGF-HRE-V6R and coexpressing luciferase, lac Z gene incubated for 1 hr in normoxia condition followed by 24 hrs in hypoxia condition by reporter gene assay; assay type: cell-based
How it was run: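 LN229 glioblastoma cells stably carrying a 6×VEGF-HRE bidirectional luciferase/lacZ reporter, 3 × 10^4 per well, grown 24 h normoxic in DMEM/10% FBS. Compound (serial dilutions in medium, 1% DMSO) added, 1 h normoxia, then 24 h at 1% O2, 37 °C. Lysate luciferase read by luminometer, as percent of untreated hypoxic cells. Triplicates, two independent experiments.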

[2] = Downregulation of HIF1alpha protein level in human LN229 cells expressing VEGF-HRE-V6R at 10 uM incubated for 1 hr in normoxia condition followed by 24 hrs in hypoxia condition by Western blot analysis relative to control; assay type: functional, cell-based; details: LN-229
How it was run: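 LN229-V6R cells (2 × 10^5 per 35 mm dish) grown 24 h under normoxia. Compounds given at 10 μM in medium with 1% DMSO, 1 h normoxia, then 24 h hypoxia (1% O2) at 37 °C. SDS lysis, 12.5% gel, nitrocellulose, anti-HIF-1α and β-actin blots, ECL. Densitometry as percent of untreated hypoxic control, normalized to β-actin.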

[3] = Aqueous solubility of the compound at pH 7.4; assay type: physicochemical
[4] = biological target: T1, Hypoxia inducible factors; HIF-1-alpha, HIF-2-alpha; test: Inhibition of HIF1 transcriptional activity in human LN229 cells expressing VEGF-HRE-V6R and coexpressing lac Z gene at 10 uM incubated for 1 hr in normoxia condition followed by 24 hrs in hypoxia condition by luciferase reporter gene assay relative to control; values are per cent of control

| Structure (SMILES) | IC50 [1] [µM] | inhibition [1] | residual activity [4] [%] | Activity [2] | solubility [3] [µg/mL] |
| --- | --- | --- | --- | --- | --- |
| CC1(C)C=Cc2cc(CN(c3ccccc3)S(=O)(=O)c3ccc([N+](=O)[O-])cc3)ccc2O1 | 4.2 | Dose-dependent effect | – | – | – |
| COc1ccc(S(=O)(=O)N(Cc2ccc3c(c2)C=CC(C)(C)O3)c2ccccc2)cc1OC | 1.6 | Dose-dependent effect | < 5 | inactive | < 15 |
| CC(C)N(Cc1ccc2c(c1)C=CC(C)(C)O2)S(=O)(=O)c1ccccc1 | 2.2 | Dose-dependent effect | – | – | – |
| CC1(C)C=Cc2cc(CN(c3ccccc3)S(=O)(=O)c3ccc(F)cc3)ccc2O1 | 4.8 | Dose-dependent effect | – | – | – |
| CC1(C)C=Cc2cc(CN(c3ccccc3)S(=O)(=O)c3ccccc3)ccc2O1 | 2.7 | Dose-dependent effect | – | – | – |
| CC(C)N(Cc1ccc2c(c1)C=CC(C)(C)O2)S(=O)(=O)c1cc(Cl)ccc1Cl | 16.8 | Dose-dependent effect | – | – | – |
| CC(C)N(Cc1ccc2c(c1)C=CC(C)(C)O2)S(=O)(=O)c1ccc([N+](=O)[O-])cc1 | 3 | Dose-dependent effect | – | – | – |
| CC(C)N(Cc1ccc2c(c1)C=CC(C)(C)O2)S(=O)(=O)c1ccc(F)cc1 | 3.8 | Dose-dependent effect | – | inactive | – |
| COc1ccc(S(=O)(=O)N(Cc2ccc3c(c2)C=CC(C)(C)O3)C(C)C)cc1OC | 1.5 | Dose-dependent effect | < 5 | 30% | – |

Second part, led by results:

| IC50 [1] [µM] | inhibition [1] | residual activity [4] [%] | Structure (SMILES) | Activity [2] | solubility [3] [µg/mL] |
| --- | --- | --- | --- | --- | --- |
| 3.3 | Dose-dependent effect | – | CC1(C)C=Cc2cc(CN(c3ccccc3)S(=O)(=O)c3cc(Cl)ccc3Cl)ccc2O1 | – | – |
| 7.2 | Dose-dependent effect | – | CC1(C)C=Cc2cc(CN(c3ccc(F)cc3)S(=O)(=O)c3ccccc3)ccc2O1 | – | – |
| 8 | Dose-dependent effect | – | CC1(C)C=Cc2cc(CN(c3ccc(F)cc3)S(=O)(=O)c3cc(Cl)ccc3Cl)ccc2O1 | – | – |
| 3.2 | Dose-dependent effect | < 5 | COc1ccc(S(=O)(=O)N(Cc2ccc3c(c2)C=CC(C)(C)O3)c2ccc(F)cc2)cc1OC | inactive | – |
| 6.6 | Dose-dependent effect | – | CC1(C)C=Cc2cc(CN(c3ccc(F)cc3)S(=O)(=O)c3ccc(F)cc3)ccc2O1 | – | – |
| 4.8 | Dose-dependent effect | – | CC1(C)C=Cc2cc(CN(c3ccc(F)cc3)S(=O)(=O)c3ccc([N+](=O)[O-])cc3)ccc2O1 | – | – |
